Results from ChEMBL document CHEMBL2176992, “Synthesis and structure-activity relationship of (E)-phenoxyacrylic amide derivatives as hypoxia-inducible factor (HIF) 1α inhibitors” (J Med Chem, 2012).
Values after ≈ are worked out from the molar mass of the structure shown. Active and inactive are the calls of the source. No cut-off for these calls is given here.

Assays:
HCT-116 [1] = experiment: Cytotoxicity against human HCT116 cells assessed as cell viability after 48 hrs by SRB assay; type: cell-based; details: hct-116, 48 h
Outline: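 Cell viability of HCT116 by sulforhodamine B assay under the hypoxic reporter-assay conditions; mean of three experiments.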

[2] = biological target: T1, Hypoxia-inducible factor 1-alpha (Homo sapiens, UniProt Q16665); experiment: Inhibition of HIF1alpha in human HCT116 cells under hypoxic condition after 16 hrs by dual luciferase reporter gene assay; type: cell-based; details: hct-116
Outline: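 HRE-luciferase reporter in HCT116 cells under hypoxia (1% O2, 94% N2, 5% CO2); luciferase read-out. IC50 from the mean of three experiments; LW6 positive control.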
Target sequence in this assay (Q16665 whole entry): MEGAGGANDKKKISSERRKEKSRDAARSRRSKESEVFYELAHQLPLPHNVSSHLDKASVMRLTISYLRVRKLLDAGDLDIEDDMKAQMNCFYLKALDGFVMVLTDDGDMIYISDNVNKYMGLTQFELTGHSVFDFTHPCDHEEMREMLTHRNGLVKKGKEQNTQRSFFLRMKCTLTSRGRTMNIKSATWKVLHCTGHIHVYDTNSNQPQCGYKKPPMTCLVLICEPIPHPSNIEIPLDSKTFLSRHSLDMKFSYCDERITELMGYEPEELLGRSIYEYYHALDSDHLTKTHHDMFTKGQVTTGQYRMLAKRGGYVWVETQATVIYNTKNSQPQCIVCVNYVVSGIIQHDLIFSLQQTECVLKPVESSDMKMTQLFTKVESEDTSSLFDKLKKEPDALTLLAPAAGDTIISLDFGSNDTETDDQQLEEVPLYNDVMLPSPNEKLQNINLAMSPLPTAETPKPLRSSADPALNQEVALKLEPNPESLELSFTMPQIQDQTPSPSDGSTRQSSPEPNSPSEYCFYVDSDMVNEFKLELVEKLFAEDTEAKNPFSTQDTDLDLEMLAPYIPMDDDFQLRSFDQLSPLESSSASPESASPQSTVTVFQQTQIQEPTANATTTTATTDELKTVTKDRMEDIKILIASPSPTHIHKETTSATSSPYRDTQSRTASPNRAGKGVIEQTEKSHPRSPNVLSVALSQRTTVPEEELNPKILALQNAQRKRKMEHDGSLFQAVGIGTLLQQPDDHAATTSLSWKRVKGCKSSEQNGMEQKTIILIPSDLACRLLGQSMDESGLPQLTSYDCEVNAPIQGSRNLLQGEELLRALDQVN

[3] = Kinetic solubility of the compound in water at pH 9 by nephlometry; type: physicochemical; details: read-out: Kinetic_solubility
Outline: (§1)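 Kinetic aqueous solubility determined by nephelometry at pH 2, 7.4 and 9; values are the mean of three experiments.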

[4] = Kinetic solubility of the compound in water at pH 2 by nephlometry; type: physicochemical; details: read-out: Kinetic_solubility; outline: as §1
[5] = Kinetic solubility of the compound in water at pH 7.4 by nephlometry; type: physicochemical; details: read-out: Kinetic_solubility; outline: as §1
[6] = biological target: T1, Hypoxia-inducible factor 1-alpha; experiment: Inhibition of HIF1alpha in human HCT116 cells under hypoxic condition assessed as decrease in MMP9 mRNA expression by RT-PCR analysis; type: cell-based; details: HCT-116
Outline: (§2)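 HCT116 cells were treated under hypoxia (1% O2, 94% N2, 5% CO2), and the 2 μM test level was named. mRNA of HIF-1α and its targets (VEGF, EPO, MMP-9) was measured by RT-PCR.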
Target sequence in this assay (Q16665 whole entry, looked up): as the sequence (Q16665 whole entry) above

[7] = biological target: T1, Hypoxia-inducible factor 1-alpha; experiment: Inhibition of HIF1alpha in human HCT116 cells under hypoxic condition assessed as increase in VHL expression at 2 to 5 uM by dual luciferase reporter gene assay; type: cell-based; details: HCT-116
Outline: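 HCT116 cells were exposed to 0, 2 or 5 μM compound under hypoxia (1% O2, 94% N2, 5% CO2). They were lysed in RIPA buffer, and total lysates were examined for VHL expression.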
Target sequence in this assay (Q16665 whole entry, looked up): as the sequence (Q16665 whole entry) above

HCT-116 [8] = experiment: Antimigratory activity against human HCT116 cells assessed as inhibition of cell migration after 24 hrs by wound healing assay; type: functional, cell-based
Outline: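 Scratch-wound migration of HCT116 cells formed with culture inserts; cells treated with compound or SU11248 and wound closure observed over 24 h.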

HCT-116 [9] = experiment: Downregulation of HIF1alpha mRNA expression in human HCT116 cells under hypoxic condition at 2 to 10 uM by RT-PCR analysis; type: functional, cell-based
Outline: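 mRNA of HIF-1α and target genes measured by RT-PCR in compound-treated cells.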

HUVEC [10] = experiment: Cytotoxicity against HUVECs assessed as growth inhibition at 1 to 5 uM after 48 hrs by SRB assay; type: cell-based; details: human
Outline: (§3)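 HUVEC growth inhibition measured by sulforhodamine B assay, run in parallel with the Matrigel tube-formation incubation (compound or SU11248).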

LoVo = experiment: Inhibition of HIF1alpha expression in human LoVo cells under hypoxic condition assessed as decrease in protein accumulation by Western blot analysis; type: functional, cell-based
Outline: (§4)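 Cells held under hypoxia (1% O2, 94% N2, 5% CO2) with compound at various concentrations; HIF-1α protein in lysates detected by Western blot. LW6 as control; HIF-1β also probed.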

HCT-116 [11] = experiment: Inhibition of HIF1beta expression in human HCT116 cells under hypoxic condition assessed as protein accumulation at 0.05 to 30 uM by Western blot analysis; type: functional, cell-based
Outline: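 HCT116 cells under hypoxia treated with compound at various concentrations; HIF-1β protein level in lysates assessed by Western blot alongside HIF-1α.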

HCT-116 [12] = experiment: Inhibition of HIF1alpha expression in human HCT116 cells under hypoxic condition assessed as decrease in protein accumulation by Western blot analysis; type: functional, cell-based; outline: as §4
[13] = biological target: T1, Hypoxia-inducible factor 1-alpha; experiment: Inhibition of HIF1alpha in human HCT116 cells under hypoxic condition assessed as decrease in EPO mRNA expression by RT-PCR analysis; type: cell-based; details: HCT-116; outline: as §2
Target sequence in this assay (Q16665 whole entry, looked up): as the sequence (Q16665 whole entry) above

[14] = biological target: T1, Hypoxia-inducible factor 1-alpha; experiment: Inhibition of HIF1alpha in human HCT116 cells under hypoxic condition at 5 uM after 12 hrs by dual luciferase reporter gene assay in presence of dipyridol; type: cell-based; details: HCT-116
Outline: (§5)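 HCT116 cells were cotransfected with pGL3-HRE-luciferase and pRL-SV40 and incubated 24 h. They were then held under hypoxia 4 h and treated with 5 μM compound for 12 h under hypoxia, with 200 μM dipyridol added where stated. Firefly luciferase was read against Renilla.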
Target sequence in this assay (Q16665 whole entry, looked up): as the sequence (Q16665 whole entry) above

HUVEC [15] = experiment: Antiangiogenic activity in HUVECs under hypoxic condition assessed as inhibition of tube formation at 2 to 5 uM after 18 hrs; type: functional, cell-based; details: Homo sapiens
Outline: (§6)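 HUVECs seeded on wells coated with ice-cold Matrigel, incubated with compound under 1% O2 for 18 h. Tubule branches photographed; SU11248 as VEGFR-inhibitor positive control.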

[16] = biological target: T1, Hypoxia-inducible factor 1-alpha; experiment: Inhibition of HIF1alpha in human HCT116 cells under hypoxic condition at 5 uM after 12 hrs by dual luciferase reporter gene assay in absence of dipyridol; type: cell-based; details: HCT-116; outline: as §5
Target sequence in this assay (Q16665 whole entry, looked up): as the sequence (Q16665 whole entry) above

[17] = biological target: T1, Hypoxia-inducible factor 1-alpha; experiment: Inhibition of HIF1alpha in human HCT116 cells under normoxic condition assessed as increase in VHL expression at 2 to 5 uM by dual luciferase reporter gene assay; type: cell-based; details: HCT-116
Target sequence in this assay (Q16665 whole entry, looked up): as the sequence (Q16665 whole entry) above

A549 = experiment: Inhibition of HIF1alpha expression in human A549 cells under hypoxic condition assessed as decrease in protein accumulation by Western blot analysis; type: functional, cell-based; outline: as §4
HeLa = experiment: Inhibition of HIF1alpha expression in human HeLa cells under hypoxic condition assessed as decrease in protein accumulation by Western blot analysis; type: functional, cell-based; outline: as §4
[18] = biological target: T1, Hypoxia-inducible factor 1-alpha; experiment: Inhibition of HIF1alpha in human HCT116 cells under hypoxic condition assessed as decrease in VEGF mRNA expression by RT-PCR analysis; type: cell-based; details: HCT-116; outline: as §2
PC-3 = experiment: Inhibition of HIF1alpha expression in human PC3 cells under hypoxic condition assessed as decrease in protein accumulation by Western blot analysis; type: functional, cell-based; outline: as §4
HUVEC [19] = experiment: Antiangiogenic activity in HUVECs under hypoxic condition assessed as inhibition of tube formation at 2 uM after 18 hrs; type: functional, cell-based; details: Homo sapiens; outline: as §6
HUVEC [20] = experiment: Cytotoxicity against HUVECs assessed as growth inhibition at 0.5 to 2 uM after 48 hrs by SRB assay; type: cell-based; details: human; outline: as §3
[21] = biological target: T1, Hypoxia-inducible factor 1-alpha; experiment: Inhibition of HIF1alpha in human HCT116 cells under hypoxic condition at 0.4 uM after 12 hrs by dual luciferase reporter gene assay in absence of dipyridol; type: cell-based; details: HCT-116
Outline: (§7)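 Cells cotransfected with pGL3-HRE-luciferase and pRL-SV40, incubated 24 h, then 4 h hypoxia. Then treated with compound (17-AAG 0.4 μM; test 5 μM) with or without 200 μM dipyridol for 12 h under hypoxia. Firefly luciferase normalised to Renilla.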

[22] = biological target: T1, Hypoxia-inducible factor 1-alpha; experiment: Inhibition of HIF1alpha in human HCT116 cells under hypoxic condition at 0.4 uM after 12 hrs by dual luciferase reporter gene assay in presence of dipyridol; type: cell-based; details: HCT-116; outline: as §7

SMILES	Activity (HCT-116 [1]) [µM]	IC50 [2] [nM]	also measured
COC(=O)c1cc(NC(=O)/C=C/Oc2ccc(C34CC5CC(CC(C5)C3)C4)cc2)ccc1O	> 20	> 20000	–
COC(=O)c1cccc(NC(=O)CCOc2ccc(C34CC5CC(CC(C5)C3)C4)cc2)c1	> 20	2540	–
O=C(/C=C/Oc1ccc(C23CC4CC(CC(C4)C2)C3)cc1)Nc1cccc(C(=O)NCc2ccco2)c1	> 20	> 20000	–
COC(=O)c1cccc(NC(=O)/C=C/Oc2ccc(C34CC5CC(CC(C5)C3)C4)cc2)c1	> 20	–	solubility kinetic [3]: 12.2 µM (≈ 5.27 µg/mL); solubility kinetic [4]: 4.25 µM (≈ 1.83 µg/mL); solubility kinetic [5]: 6.56 µM (≈ 2.83 µg/mL)
COC(=O)c1cccc(NC(=O)CCCOc2ccc(C34CC5CC(CC(C5)C3)C4)cc2)c1	> 20	15800	–
O=C(/C=C/Oc1ccc(C23CC4CC(CC(C4)C2)C3)cc1)Nc1cccc(C(=O)OCCN2CCOCC2)c1	> 20	120	inhibition [6]: Dose-dependent effect; inhibition [7]: Active; inhibition (HCT-116 [8]): Active; solubility kinetic [3]: 61.3 µM (≈ 32.5 µg/mL); Activity (HCT-116 [9]): inactive; solubility kinetic [4]: 45.1 µM (≈ 23.9 µg/mL); Activity (HUVEC [10]): Non-toxic; inhibition (LoVo): Dose-dependent effect; inhibition (HCT-116 [11]): inactive; inhibition (HCT-116 [12]): Dose-dependent effect; solubility kinetic [5]: 113 µM (≈ 60 µg/mL); inhibition [13]: Dose-dependent effect; inhibition [14]: inactive; inhibition (HUVEC [15]): Active; inhibition [16]: Active; inhibition [17]: Active; inhibition (A549): Dose-dependent effect; inhibition (HeLa): Dose-dependent effect; inhibition [18]: Dose-dependent effect; inhibition (PC-3): Dose-dependent effect
CCOC(=O)c1cccc(NC(=O)/C=C/Oc2ccc(C34CC5CC(CC(C5)C3)C4)cc2)c1	> 20	820	–
O=C(/C=C/Oc1ccc(C23CC4CC(CC(C4)C2)C3)cc1)Nc1cccc(C(=O)NCCc2ccncc2)c1	> 20	1340	–
O=C(/C=C/Oc1ccc(C23CC4CC(CC(C4)C2)C3)cc1)Nc1cccc(C(=O)OCCN2CCCC2)c1	> 20	1350	–
CS(=O)(=O)c1cccc(NC(=O)/C=C/Oc2ccc(C34CC5CC(CC(C5)C3)C4)cc2)c1	> 20	1180	–
CCN(CC)CCNC(=O)c1c(C)[nH]c(/C=C2\C(=O)Nc3ccc(F)cc32)c1C [SUNITINIB]	–	–	inhibition (HCT-116 [8]): Active; inhibition (HUVEC [19]): Active; Activity (HUVEC [20]): Non-toxic
NC(=O)c1cccc(NC(=O)/C=C/Oc2ccc(C34CC5CC(CC(C5)C3)C4)cc2)c1	> 20	> 20000	–
O=C(/C=C/Oc1ccc(C23CC4CC(CC(C4)C2)C3)cc1)Nc1cccc(C(=O)NCCCn2ccnc2)c1	> 20	1850	–
O=C(/C=C/Oc1ccc(C23CC4CC(CC(C4)C2)C3)cc1)Nc1cccc(C(=O)O)c1	> 20	> 20000	–
COCCOC(=O)c1cccc(NC(=O)/C=C/Oc2ccc(C34CC5CC(CC(C5)C3)C4)cc2)c1	> 20	1840	–
CN(C)CCOC(=O)c1cccc(NC(=O)/C=C/Oc2ccc(C34CC5CC(CC(C5)C3)C4)cc2)c1	> 20	2620	–
CC(C)NC(=O)c1cccc(NC(=O)/C=C/Oc2ccc(C34CC5CC(CC(C5)C3)C4)cc2)c1	> 20	> 20000	–
COC(=O)c1cccc(NC(=O)/C=C/Oc2ccc(C(C)(C)C)cc2)c1	> 20	6030	–
C=CCNC1=C2C[C@@H](C)C[C@H](OC)[C@H](O)[C@@H](C)/C=C(\C)[C@H](OC(N)=O)[C@@H](OC)/C=C\C=C(/C)C(=O)NC(=CC1=O)C2=O	–	–	inhibition [21]: Active; inhibition [22]: Active
NS(=O)(=O)c1cccc(NC(=O)/C=C/Oc2ccc(C34CC5CC(CC(C5)C3)C4)cc2)c1	> 20	2380	–
O=C(/C=C/Oc1ccc(C23CC4CC(CC(C4)C2)C3)cc1)Nc1cccc(C(=O)NCCN2CCOCC2)c1	> 20	1070	–
COC(=O)c1cccc(NC(=O)/C=C/Oc2ccc(C34CC5CC(CC(C5)C3)C4)cc2C)c1	> 20	4120	–
COC(=O)c1ccc(NC(=O)/C=C/Oc2ccc(C34CC5CC(CC(C5)C3)C4)cc2)cc1	> 20	2170	–
COC(=O)c1cccc(NC(=O)/C=C/Oc2ccc(C(C)(C)CC(C)(C)C)cc2)c1	> 20	1040	–
COC(=O)c1ccc(O)c(NC(=O)COc2ccc(C34CC5CC(CC(C5)C3)C4)cc2)c1	> 20	2440	solubility kinetic [3]: 44.9 µM (≈ 19.6 µg/mL); solubility kinetic [4]: 68.2 µM (≈ 29.7 µg/mL); solubility kinetic [5]: 6.85 µM (≈ 2.98 µg/mL)
COC(=O)c1cccc(NC(=O)COc2ccc(C34CC5CC(CC(C5)C3)C4)cc2)c1	> 20	5030	–
